ChEMBL document CHEMBL1138562, “2,3-Disubstituted-1,4-naphthoquinones, 12H-benzo[b]phenothiazine-6,11-diones and related compounds: synthesis and biological evaluation as potential antiproliferative and antifungal agents” (2009)
In brackets after ≈: the same amount, converted by molar mass. Activity calls are given as the source filed them. The calls are words filed in the database; no cut-off is given here.

Assays:
[1] = system: Trichophyton mentagrophytes; test: Antifungal activity against Trichophyton mentagrophytes after 96 hrs by micro broth dilution method; assay type: functional
Summary of the method: (§1)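 Micro broth dilution per NCCLS in RPMI 1640 buffered with MOPS. Inoculum 1-5 × 10³ cells/mL. Plates kept in a moist chamber at 35 °C. Absorbance read at 492 nm after 48 h (C. albicans, C. parapsilosis), 72 h (A. fumigatus, S. schenckii, C. neoformans) or 96 h (T. mentagrophytes). MIC taken as 90% growth inhibition versus control.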

[2] = system: Aspergillus fumigatus; test: Antifungal activity against Aspergillus fumigatus after 72 hrs by micro broth dilution method; assay type: functional; summary of the method: as §1
[3] = system: Sporothrix schenckii; test: Antifungal activity against Sporothrix schenckii after 72 hrs by micro broth dilution method; assay type: functional; summary of the method: as §1
[4] = system: Candida albicans; test: Antifungal activity against Candida albicans after 48 hrs by micro broth dilution method; assay type: functional; summary of the method: as §1
[5] = system: Candida parapsilosis; test: Antifungal activity against Candida parapsilosis ATCC 22019 after 48 hrs by micro broth dilution method; assay type: functional; details: Lodderomyces parapsilosis, ATCC 22019, 48 h; summary of the method: as §1
[6] = system: Cryptococcus neoformans; test: Antifungal activity against Cryptococcus neoformans after 72 hrs by micro broth dilution method; assay type: functional; summary of the method: as §1
[7] = system: HeLa; test: Induction of apoptosis in human HeLa cells assessed as cell population at mitosis at 5 uM after 24 hrs; assay type: functional
Summary of the method: (§2)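 HeLa cells grown on coverslips and exposed 24 h to compound (5, 10, 20 µM or none). Microtubules stained with mouse anti-α-tubulin and FITC anti-mouse IgG, chromosomes with DAPI. Mitotic cells scored by fluorescence microscopy.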

[8] = system: HeLa; test: Induction of apoptosis in human HeLa cells assessed as morphological changes at 5 uM after 24 hrs by differential interference contrast microscopy; assay type: functional, cell-based
Summary of the method: (§3)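 HeLa cells grown on coverslips at 5 × 10⁴ cells/mL and incubated 24 h with 5 µM compound. Stained with FITC-Annexin V (early apoptosis) and propidium iodide (late apoptosis/necrosis) using a kit. Imaged by DIC for morphology and by fluorescence.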

[9] = system: HeLa; test: Antiproliferative activity against human HeLa cells at 20 uM after 24 hrs by sulforhodamine B assay; assay type: functional
Summary of the method: (§4)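 HeLa cells grown in Eagle's MEM with 10% FBS at 37 °C under 5% CO2. Seeded at 1 × 10⁵ cells/mL and medium replaced after 24 h. Compounds added from DMSO stocks (final DMSO below 0.1%; DMSO vehicle as control) for one cell cycle (24 h). Cells stained with 0.4% sulforhodamine B and protein-bound dye read at 560 nm.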

[10] = system: HeLa; test: Induction of apoptosis in human HeLa cells assessed as cell population at mitosis at 10 uM after 24 hrs; assay type: functional; summary of the method: as §2
[11] = system: HeLa; test: Antiproliferative activity against human HeLa cells at 5 uM after 24 hrs by sulforhodamine B assay; assay type: functional; summary of the method: as §4
[12] = system: HeLa; test: Antiproliferative activity against human HeLa cells at 1 uM after 24 hrs by sulforhodamine B assay; assay type: functional; summary of the method: as §4
[13] = system: HeLa; test: Induction of apoptosis in human HeLa cells assessed as cell population at mitosis at 20 uM after 24 hrs; assay type: functional; summary of the method: as §2
[14] = system: HeLa; test: Induction of apoptosis in human HeLa cells at 5 uM after 24 hrs by annexin 5-propidium iodide staining mathod; assay type: functional, cell-based; summary of the method: as §3
[15] = system: HeLa; test: Antiproliferative activity against human HeLa cells at 34 uM after 24 hrs by sulforhodamine B assay; assay type: functional
[16] = system: HeLa; test: Induction of apoptosis in human HeLa cells assessed as blockade of cell cycle progression at mitosis after 24 hrs; assay type: functional, cell-based; summary of the method: as §2

Row | Compound | MIC [1] | MIC [2] | MIC [3] | MIC [4] | MIC [5] | MIC [6] | Activity [7] | Activity [8] | inhibition at 20 µM [9] | Activity [10] | inhibition at 5 µM [11] | inhibition at 1 µM [12] | Activity [13] | Activity [14] | inhibition at 34 µM [15] | Activity [16]
1 | OC(Cn1cncn1)(Cn1cncn1)c1ccc(F)cc1F [FLUCONAZOLE] | 0.5 mg/L (≈ 1.63 µM) | 2 mg/L (≈ 6.53 µM) | 2 mg/L (≈ 6.53 µM) | 1 mg/L (≈ 3.27 µM) | 2 mg/L (≈ 6.53 µM) | 1 mg/L (≈ 3.27 µM) |  |  |  |  |  |  |  |  |  | 
2 | C[C@@H]1[C@H](O)[C@@H](C)/C=C/C=C/C=C/C=C/C=C/C=C/C=C/[C@H](O[C@@H]2O[C@H](C)[C@@H](O)[C@H](N)[C@@H]2O)C[C@@H]2O[C@](O)(C[C@@H](O)C[C@@H](O)[C@H](O)CC[C@@H](O)C[C@@H](O)CC(=O)O[C@H]1C)C[C@H](O)[C@H]2C(=O)O [AMPHOTERICIN B] | 1.56 mg/L (≈ 1.69 µM) |  |  | 0.39 mg/L (≈ 0.422 µM) |  | 0.78 mg/L (≈ 0.844 µM) |  |  |  |  |  |  |  |  |  | 
3 | COc1cccc(SC2=C(Sc3cccc(OC)c3)C(=O)c3ccccc3C2=O)c1 | 50 mg/L (≈ 115 µM) | > 50 mg/L | > 50 mg/L | > 50 mg/L | > 50 mg/L | > 50 mg/L | 3.5% | Active | 100% | 3.8% | 76% | 64% | 4.2% | Active |  | 
4 | COc1cccc(SC2=C(Cl)C(=O)c3ccccc3C2=O)c1 | 3.12 mg/L (≈ 9.43 µM) | 25 mg/L (≈ 75.6 µM) | 3.12 mg/L (≈ 9.43 µM) | 25 mg/L (≈ 75.6 µM) | 25 mg/L (≈ 75.6 µM) | 25 mg/L (≈ 75.6 µM) |  |  | 74% |  | 48% | 39% |  |  |  | 
5 | O=C1C(Cl)=C(Cl)C(=O)c2ccccc21 [Dichlon] | 1.56 mg/L (≈ 6.87 µM) | 1.56 mg/L (≈ 6.87 µM) | 0.78 mg/L (≈ 3.44 µM) | 0.78 mg/L (≈ 3.44 µM) | 1.56 mg/L (≈ 6.87 µM) | 3.12 mg/L (≈ 13.7 µM) |  |  | 49% |  | 43% | 28% |  |  |  | 
6 | COc1ccc2[nH]c3c(=O)c4ccccc4c(=O)c=3sc2c1 | 50 mg/L (≈ 162 µM) | > 50 mg/L | > 50 mg/L | > 50 mg/L | > 50 mg/L | > 50 mg/L |  |  | 77% |  | 20% | 8.5% |  |  |  | 
7 | O=C1C(Sc2cccc3ccccc23)=C(Sc2cccc3ccccc23)C(=O)c2ccccc21 | > 50 mg/L | > 50 mg/L | > 50 mg/L | > 50 mg/L | > 50 mg/L | > 50 mg/L |  |  | 46% |  | 30% | 22% |  |  |  | 
8 | O=C1C(Cl)=C(Sc2cccc3ccccc23)C(=O)c2ccccc21 | 6.25 mg/L (≈ 17.8 µM) | 50 mg/L (≈ 143 µM) | 6.25 mg/L (≈ 17.8 µM) | 50 mg/L (≈ 143 µM) | 50 mg/L (≈ 143 µM) | 50 mg/L (≈ 143 µM) |  |  | 69% |  | 22% | 0% |  |  |  | 
9 | Clc1ccc(COC(Cn2ccnc2)c2ccc(Cl)cc2Cl)c(Cl)c1 (stereo not given) [MICONAZOLE] | < 0.78 mg/L | 12.5 mg/L (≈ 30 µM) |  | 25 mg/L (≈ 60.1 µM) |  | 12.5 mg/L (≈ 30 µM) |  |  |  |  |  |  |  |  |  | 
10 | COc1ccc2c(c1OC)C(=O)O[C@@H]2[C@H]1c2c(cc3c(c2OC)OCO3)CCN1C [NOSCAPINE] |  |  |  |  |  |  |  |  |  |  |  |  |  |  | 50% | 
11 | O=c1c2[nH]c3ccccc3sc=2c(=O)c2ccccc12 | > 50 mg/L | > 50 mg/L | 50 mg/L (≈ 179 µM) | > 50 mg/L | > 50 mg/L | > 50 mg/L |  |  | 42% |  | 6.5% | 5.5% |  |  |  | 
12 | O=C1C(Sc2ccccc2)=C(Sc2ccccc2)C(=O)c2ccccc21 | > 50 mg/L | > 50 mg/L | 50 mg/L (≈ 134 µM) | > 50 mg/L | > 50 mg/L | > 50 mg/L |  | Active | 100% |  | 60% | 51% |  | Active |  | inactive
13 | O=c1c2[nH]c3ccc4ccccc4c3sc=2c(=O)c2ccccc12 | > 50 mg/L | > 50 mg/L | 50 mg/L (≈ 152 µM) | > 50 mg/L | > 50 mg/L | > 50 mg/L |  |  | 42% |  | 19% | 12% |  |  |  | 
14 | O=C1C(Cl)=C(Sc2ccccc2)C(=O)c2ccccc21 | 1.56 mg/L (≈ 5.19 µM) | 12.5 mg/L (≈ 41.6 µM) | 1.56 mg/L (≈ 5.19 µM) | 6.25 mg/L (≈ 20.8 µM) | 6.25 mg/L (≈ 20.8 µM) | 6.25 mg/L (≈ 20.8 µM) |  |  | 73% |  | 29% | 15% |  |  |  | 
15 | NYSTATIN |  |  | 13.2 mg/L | 7.8 mg/L |  | 3.5 mg/L |  |  |  |  |  |  |  |  |  | 
